Assay [1] concerns Mus musculus. The experiment in a line: Effective dose required for its agonist activity in acetylcholine test after po administration. The class given is functional. A digest of the protocol: (§1)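 Agonist (analgesic) screens: modified D'Amour-Smith tail-flick, phenylquinone-induced writhing, acetylcholine-induced writhing (mouse), and rat bradykinin test. Compounds given sc or po.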

Assay [2] relates to Rattus norvegicus. As to the kind of experiment: Effective dose required for its agonist activity in rat bradykinin test after po administration. The class given is functional. A digest of the protocol:
as §1

For assay [3], the system named is Rattus norvegicus. The experiment in a line: Analgesic dose required for its narcotic activity in Phenazocine after sc administration. The class given is functional.
The test system of assay [4] is Rattus norvegicus. As to the kind of experiment: Effective dose required for its agonist activity in rat tail flick test after sc administration; I = inactive. The class given is functional, organism-based. A digest of the protocol:
as §1
(In general: Thermal pain tests record how soon the animal reacts.)

Assay [5] concerns Mus musculus. The experiment in a line: Effective dose required for its agonist activity in acetylcholine test after sc administration. The class given is functional. Summed up: as §1
In assay [6] the test system is Rattus norvegicus. As to the kind of experiment: Analgesic dose required for its narcotic activity in meperidine after po administration. The class given is functional.
Assay [7] relates to Mus musculus. The experiment in a line: Effective dose required for its agonist activity in phenylquinone test after po administration. The class given is functional. Summed up: as §1
For assay [8], the system named is Rattus norvegicus. As to the kind of experiment: Effective dose required for its agonist activity in rat bradykinin test after sc administration. Type of assay: functional. Summed up: as §1
The species entered for assay [9] is Rattus norvegicus. As to the kind of experiment: Analgesic dose required for its narcotic activity in morphine. Type of assay: functional.
In assay [10] the test system is Rattus norvegicus. The experiment in a line: Analgesic dose required for its narcotic activity in meperidine after sc administration. Type of assay: functional.
For assay [11], the system named is Mus musculus. As to the kind of experiment: Effective dose required for its agonist activity in mouse by phenylquinone test after sc administration. The class given is functional. A digest of the protocol:
as §1

Assay [12] concerns Rattus norvegicus. The experiment in a line: Analgesic dose required for its narcotic activity in Phenazocine after po administration. Type of assay: functional.
Assay [13] concerns Rattus norvegicus. The experiment in a line: Analgesic dose required for its narcotic activity morphine after po administration. Type of assay: functional.
In assay [14] the test system is Mus musculus. The experiment in a line: Effective dose required for its agonist activity in mouse by acetylcholine writhing test after sc administration. The class given is functional. Summed up:
as §1
(In general: In writhing tests, fewer writhes than in controls are read as antinociception.)

For assay [15], the system named is Rattus norvegicus. The experiment in a line: Analgesic dose required for its phenazocine antagonistic activity in rat after peroral administration. Type of assay: functional. Summed up:
(§2)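 Narcotic antagonist activity in rats by the Harris–Pierson tail-flick procedure against phenazocine, with compounds given orally. AD50 reported in mg/kg with 95% confidence limits, calculated as free base.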

In assay [16] the test system is Rattus norvegicus. As to the kind of experiment: Analgesic dose required for its phenazocine antagonistic activity in rat after peroral administration; ? = Questionable activity. The class given is functional, organism-based. A digest of the protocol:
as §2

Assay [17] deals with Rattus norvegicus. As to the kind of experiment: Analgesic dose required for its narcotic activity in morphine after sc administration. Type of assay: functional.
For assay [18], the system named is Rattus norvegicus. The experiment in a line: Analgesic dose required for its phenazocine antagonistic activity in rat after peroral administration; I = inactive at 40. The class given is functional, organism-based. A digest of the protocol: as §2
Assay [19] concerns Rattus norvegicus. As to the kind of experiment: Effective dose required for its agonist activity in bradykinin test after sc administration. Type of assay: functional. Summed up: as §1
For assay [20], the system named is Rattus norvegicus. As to the kind of experiment: Analgesic dose required for its narcotic activity in Phenazocine after peroral administration. Type of assay: functional.
For assay [21], the system named is Rattus norvegicus. As to the kind of experiment: Analgesic dose required for its narcotic activity in meperidine after peroral administration. Type of assay: functional.
Assay [22] relates to Rattus norvegicus. As to the kind of experiment: Analgesic dose required for its narcotic activity morphine after peroral administration. Type of assay: functional.
In assay [23] the test system is Mus musculus. As to the kind of experiment: Effective dose required for its agonist activity in Phenylquinone writhing test after sc administration. Type of assay: functional. A digest of the protocol:
as §1

Assay [24] is filed under the species Rattus norvegicus. The experiment in a line: Tested for peroral analgesic dose required for its narcotic activity in meperidine. Type of assay: functional.
Assay [25] relates to Rattus norvegicus. As to the kind of experiment: analgesic dose required for its phenazocine antagonistic activity in rat after peroral administration; I = inactive. Type of assay: functional, organism-based. A digest of the protocol: as §2

The source made the active and inactive calls. The calls are words filed in the database; no cut-off is given here.

Take `C[C@H]1C2Cc3ccc(N)cc3[C@@]1(C)CCN2CC1CC1`: the ED50 in [1] was found to be 3.2 mg/kg; in [2], 8.1 mg/kg; in [5], 0.8 mg/kg; in assay [7], 7.2 mg/kg; in [8], 1.2 mg/kg; in assay [11] it was 1.4 mg/kg. Moreover, the AD50 stood at 2.7 mg/kg in assay [3]; 8.8 mg/kg in assay [6]; 3.7 mg/kg in assay [9]; 2 mg/kg in assay [10]; 10 mg/kg in assay [12]; 15 mg/kg in assay [13]. Also, in assay [4], the ED50 result is “inactive”.
In assay [14], `CC(C)CN1CC[C@]2(C)c3cc(N)ccc3CC1[C@@H]2C` gave an ED50 of 1.5 mg/kg. The compound further came in with an AD50 in assay [15] of 9.4 mg/kg.
Turning to `CCCNc1ccc2c(c1)[C@@]1(C)CCN(CC3CC3)C(C2)[C@@H]1C`, the AD50 result in assay [16] was “Questionable activity”. In assay [14], the ED50 was determined as 1.2 mg/kg.
In [2], `CC(C)=CCN1CC[C@]2(C)c3cc(O)ccc3C[C@H]1[C@H]2C` [(+)-PENTAZOCINE] yielded a Protection of 40 mg/kg. Moreover, the AD50 worked out at 6.3 mg/kg in [3]; 68 mg/kg in [6]; 3.9 mg/kg in assay [10]; 76 mg/kg in assay [12]; 140 mg/kg in assay [13]; 9 mg/kg in [17]. Besides, in [4], the ED50 result is “inactive”. Further, the ED50 in assay [7] was determined as 95 mg/kg; in assay [8], 2.6 mg/kg; in [11], 3.8 mg/kg.
In assay [14], `CNc1ccc2c(c1)[C@@]1(C)CCN(CC3CC3)C(C2)[C@@H]1C` came in with an ED50 of 0.44 mg/kg. This compound also registered an AD50 in [15] of 1.35 mg/kg.
In turn, `CCCCNc1ccc2c(c1)[C@@]1(C)CCN(CC3CC3)C(C2)[C@@H]1C` displayed an ED50 in assay [14] of 1 mg/kg. Further, the AD50 result in [18] is “inactive”.
In assay [14], `CCCN1CC[C@]2(C)c3cc(N)ccc3CC1[C@@H]2C` showed an ED50 of 5.6 mg/kg. The AD50 in assay [15] is 2 mg/kg.
As for `C[C@H]1C2Cc3ccc(NCC4CC4)cc3[C@@]1(C)CCN2CC1CC1.Cl`, it took a dose of 0.7 mg/kg to reach the 50% effect level in assay [14] (ED50). This compound registered an AD50 in assay [15] of 8 mg/kg.
In assay [14], `C[C@H]1C2Cc3ccc(N(C)C)cc3[C@@]1(C)CCN2CC1CC1` showed an ED50 of 0.79 mg/kg.
Take `C[C@H]1[C@H]2Cc3ccc(O)cc3[C@]1(C)CCN2CC1CC1` [CYCLAZOCINE]: the ED50 is 3.7 mg/kg in assay [2], 0.04 mg/kg in assay [19], 3.6 mg/kg in assay [7] and 0.04 mg/kg in [11]. Moreover, the AD50 worked out at 3.1 mg/kg in assay [20]; 0.028 mg/kg in assay [3]; 4.2 mg/kg in [21]; 4.3 mg/kg in assay [22]; 0.019 mg/kg in [10]; 0.029 mg/kg in assay [17]. In assay [4], the ED50 result was “inactive”.
Turning to `C[C@H]1C2Cc3ccc(NCc4ccccc4)cc3[C@@]1(C)CCN2CC1CC1`, the AD50 in assay [15] was found to be 1 mg/kg.
Regarding `C=CCN1CC[C@]2(C)c3cc(N)ccc3CC1[C@@H]2C`, the 50% effect level in assay [14] (ED50) was put at a dose of 2.5 mg/kg. The AD50 in [15] came to 1.5 mg/kg.
In [23], `C[C@H]1C2Cc3ccc([N+](=O)[O-])cc3[C@@]1(C)CCN2CC1CC1.Cl` came in with an ED50 of 24 mg/kg. The compound further returned an AD50 in [24] of 9.6 mg/kg.
In [14], `CCNc1ccc2c(c1)[C@@]1(C)CCN(CC3CC3)C(C2)[C@@H]1C` showed a 50% effective dose (ED50) of 1.3 mg/kg. In assay [18], the AD50 result is “inactive”.
In the case of `C[C@H]1C2Cc3ccc(N)cc3[C@@]1(C)CCN2`, the ED50 in assay [14] turned out to be 6.1 mg/kg. Also, the AD50 result in assay [25] was “inactive”.

The term ED50 denotes the midpoint of the dose-response relation.

The values above are taken from ChEMBL document CHEMBL1121528, “Synthesis and pharmacology of 8-amino-3-(cyclopropylmethyl)-1,2,3,4,5,6-hexahydro-cis-6,11-dimethyl-2,6-methano-3-benzazocine and related compounds” (1980).
